Experimental findings from the RNAGym collection of RNA variant scans (doi:10.1126/science.aae0568) are described below.

Variants at the floor of the assay were thinned out. A value given as a limit tells only on which side of the number the result lay.

B1: tRNA (parent)
chain: GUUCCGUUGGCGUAAUGGUAACGCGUCUCCCUCCUAAGGAGAAGACUGCGGGUUCGAGUCCCGUACGGAACG

The variants in this data set derive from B1. Kind of data set: yeast fitness relative to wild type (ratio to wild type); higher = fitter; tRNA-Arg(CCU), competitive growth, 37 C, YPD. Summed up:
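The tRNA-Arg(CCU) gene variants were made by chemical synthesis with a 3% per-site mutation rate at 69 sites and inserted at the native genomic locus of Saccharomyces cerevisiae. After pooling, the strains were competed in YPD at 37°C for 24 hours in six parallel replicates. Gene amplicons from the start population and each end population were read by 100-nucleotide paired-end sequencing, and Darwinian fitness relative to wild type was taken from genotype frequency changes. Genotypes needed ≥ 100 starting reads, and estimates < 0.5 were set to 0.5.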
For the variant GUUCCGUUGGCGUAAUGAUAACGCAUCUCCCUCCUAAGGAGAAGACUGCGGGUUCGAGUCCCGUACGGAACG, the yeast fitness was 0.665. As for GUUCCGUUGGCGUAAUGCUAACGCGUCUCCCUCCUAAGGAGCCGACUGCGGGUUCGAGUCCCGUAGGGAACG, the figure is not above 0.5. Then GUUCCGUUGGCGUAAUGAUAACGCGUCUCCCUCCUAAGGAGAAGACUGCGGGUUCGAGGCCCGUACGGAACG, with 0.776; and GUUCCGUUGGCGUAAUGAUAACGCGUCUCCCUCCUAAGGAGAAGACUGCGGGUUCGAGUCCCGCACGGAACG, with 0.66. Then GUUCCGUUGGCGUAAUGAUAACGCCUCUCCCUCCUAAGGAGAUGACUGCGGGUUCGAGUCCCGUACGGCACG, with not above 0.5.

Turning to GUUCCGUUGGCGUAAUGAUAACGCAUCUCCCUCCUAAGGAGAAGAUUGCGGGUUCGAGCCCCGUACGAAACG, the yeast fitness is not above 0.5. With GUUCCGUUGGCGUAAUGCUAACGCGUCUCCCUCCUAAGGGGGAGACUGCGGGUUCGAGUCCCGUAGGGAACG, the yeast fitness was not above 0.5. With GUUCCGUUGGCGUAAUGCUAAAGCGUCUUCCUCCUAAGGAGAAGCCUGCGGGUUCGAGUCCCGUACGGUACG, the yeast fitness is not above 0.5. Then GUUCCGUUGGCGUAAUGCUAACGCGUCUCCCUCCUAAGGGGAAGACUGCGGGUUCGAGUCCCGUACGGAACG, with 0.64; and GUUCCGUUGGCGUAAUGAUAACGCGUCUCCCUCCUAAGGAGAAGACUGCGGGAGCGAGUCCCGUACGGAACG, with not above 0.5. GUUCCGUUGGCGUAAUGAUAACGCGUCUCCCUCCUAAGGACCAGACUGUGGGUUCGAGUCCCGUACGGAACG: the yeast fitness is 0.522. In the case of GUUCCGUUGGCGUAAUGAUAACGCCUCUCCCUCCUAAGGAGAAGACUGCGGGUUCGAGUCCCGUACGGAUCG, the yeast fitness worked out at 0.555. On to GUUCCGUUGGCGUAAUGAUAACGCGUCUCCCUCCUAAGGAGAAGACUGCGGGUUCGAGUCCCGUACGCAACG, for which the yeast fitness turned out to be 0.662. As for GUUCCGUUGGCGUAAUGAUAACGCGAUUCCCUCCUAAGGAGAAGACUGUGGGUUCGAAUCCCGUACGGAACG, the figure is not above 0.5. In the case of GUUCCGUUGGCGUAAUGCUAACGCGUCUCCCUCCUAAGGAGAAGCCUGCGGAUUCGAGUCCCGUCCGGAACG, the yeast fitness is not above 0.5. Then GUUCCGUUGGCGUAAUGCUGACGCGUCUCCCUCCUAAGGAGAAGACUGCGGGUUUGAGUCCCGUACCGAACG, with not above 0.5; and GUUCCGUUGGCGUAAUGAUAACGCGUCUCCCUCCUAAGGAGAAGACUGCGAGUUCGAGUCCCGUACGGAGCG, with not above 0.5.

Consider GUUCCGUUGGCGUAAUGAUAACGCGUCCCCCUCCUAAGGAGAAGACUGCGGGUUCGAGUCCCGUACGGAACG, for which the yeast fitness came out at 0.739. Then GUUCCGUUGGCGUAAUGCUAACGCGUCUCCCUCCUAUGGUGAAGACUGCGGGUUCGAGUCCCGCACAGAACG, with not above 0.5; and GUUCCGUUGGCGUAAUGCUAGCGCGUCUCCCUCCUAAGGAGAAGACUGCGGGUUCGAGUCCCGUACAGAACG, with not above 0.5. In the case of GUUCCGUUGGCGUAAUGCUAACGCGUCUCCCUCCUAAGGAGAAGUCUGCGGGUUCGAGUCCCGUACGGAACG, the yeast fitness stood at 0.549. As for GUUCCGUUGGCGUAAUGCUAGCACGUCUCCCUCCUAAGGAGACGACUGCGGGUUCGAGUCCCGUACGGAACG, the figure is not above 0.5. As for GUUCCGUUGGCGUAAUGCUAAAGCGUCUCCCCCCUAAGGAGAAGCUUGCGGGUUCGAGUCCCGUCCGGAACG, the figure is not above 0.5; as for GUUCCGUUGGCGUAAUGCUAACGCGUCUCCCUCCUAAGGCGAAGACUGGGGGUUCGAGUCCCAUACGGAACG, 0.553.

Take GUUCCGUUGGCGUAAUGAUAACGCGUCUCCCUCCUAAGGAGAAGACUGCAGGUUCGAGUCCCGUACGGAACG: the yeast fitness is 0.853. Then GUUCCGUUGGCGUAAUGCUAACGCGUCUCCCUCCUUAGGAGAAGACUGCGGGUUUGAGACCCGUACGGAACG, with not above 0.5; and GUUCCGUUGGCGUAAUGAUAACGCAUCUGCCUCAUAAGGAGAAGACUGCGGGUUCGAGUCCCCUACGGAACG, with not above 0.5; and GUUCCGUUGGCGUAAUGCUACCGCGUUUCCCUCCUAUGGAGAAGACUGCGGGUUCGAGUCCCGUACGGAACG, with not above 0.5.

With GUUCCGUUGGCGUAAUGCUAACGCGUCUCCCUCCUAAGGAGAAGACUGCGGGUUCGAGUCCCGUACGGUACG, the yeast fitness turned out to be 0.695.

For GUUCCGUUGGCGUAAUGAUAACGCGUCUCCCUCCUAAGGAGAACACUGCGGGUUCGAGUCCCGUACGGAACG, the yeast fitness came to 0.767. Then GUUCCGUUGGCGUAAUGAUAACGCGUCUCCCUCCUAAGGAGAAAACUGCGGGUUCGAGUCCCGUACGGAACG, with 0.637; and GUUCCGUUGGCGUAAUGAUAACGCGUCUCCCUCCUAAGGAGAAGACUGCCGGUUCCAGUCCCGUACGGAACG, with not above 0.5. Then GUUCCGUUGGCGUAAUGAUAACGCGUCUCCCUCCUAAGGAGAAGACUGCCGGUUGGAGUCCAGUACGGAACG, with 0.561; and GUUCCGUUGGCGUAAUGAUAACGCGUCUCCCUCCUAAGGAGAAGACUGCGGGUUCGAGUCCCGUACGCUACG, with not above 0.5; and GUUCCGUUGGCGUAAUGAUAACGCGUCUCCCUCCUAAGGAGAAGACUGCGGGUUCGAGUCCUGAACGGAACG, with 0.517. With GUUCCGUUGGCGUAAUGAUAACGCGUCUCCCUCCCAAGGAGAAGACCGCCGGUUCGAGUCCCGUACGGAACG, the yeast fitness is not above 0.5. Consider GUUCCGUUGGCGUAAUGAUAACGCGUCUCCCUCCUAAGGACAAGACUGCGGGUACGAGUCCCAUACGGAACG, for which the yeast fitness is not above 0.5.
